System: HEK-293T
Test: Multiplex assay against HEK293T
Format: toxicity, cell-based
Details: human
Summary of the method: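 With compound added, live cells were imaged on a CQ1 microscope at 37°C and 5% CO2; staining with Hoechst33342, BioTracker Green Microtubule Cytoskeleton Dye, MitoTracker Red and Annexin V Alexa Fluor 680 had been done at seeding. The CellPathfinder machine-learning gating scheme split cells into Hoechst high-intensity objects or normal cells, normal cells into healthy, pyknosed or fragmented nuclei, and pyknosed cells into mitotic or apoptotic. The tubulin, mitochondrial-mass and membrane-permeability phenotypes are per cents of healthy-nucleus cells.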

[1] = 12 h, 1 µM, compound concentration 1 uM, replicate 1
[2] = 12 h, 1 µM, compound concentration 1 uM, replicate 2
[3] = 12 h, 10 µM, compound concentration 10 uM, replicate 1
[4] = 12 h, 10 µM, compound concentration 10 uM, replicate 2
[5] = 24 h, 1 µM, compound concentration 1 uM, replicate 1
[6] = 24 h, 1 µM, compound concentration 1 uM, replicate 2
[7] = 24 h, 10 µM, compound concentration 10 uM, replicate 1
[8] = 24 h, 10 µM, compound concentration 10 uM, replicate 2
[9] = 48 h, 1 µM, compound concentration 1 uM, replicate 1
[10] = 48 h, 1 µM, compound concentration 1 uM, replicate 2
[11] = 48 h, 10 µM, compound concentration 10 uM, replicate 1
[12] = 48 h, 10 µM, compound concentration 10 uM, replicate 2

Cc1sc2c(c1C)C(c1ccc(Cl)cc1)=N[C@H](CC(=O)OC(C)(C)C)c1nnc(C)n1-2
Population Apoptotic (%) [1]: 40% | Population Fragmented Nuclei (%) [1]: 8% | Population Healthy Nuclei (%) [1]: 80% | Population Hoechst High Intensity Objects (%) [1]: 8% | Population Membrane Permeable-Phenotype (%) [1]: 0% | Population Mitochondria Different-Phenotype (%) [1]: 49% | Population Mitotic Cells (%) [1]: 60% | Population Normal (%) [1]: 91% | Population Pyknosed Nuclei (%) [1]: 10% | Population Tubulin-Different-Phenotype (%) [1]: 32% | Total Cell Count [1]: 478 | Population Apoptotic (%) [2]: 44% | Population Fragmented Nuclei (%) [2]: 6% | Population Healthy Nuclei (%) [2]: 76% | Population Hoechst High Intensity Objects (%) [2]: 9% | Population Mitochondria Different-Phenotype (%) [2]: 65% | Population Mitotic Cells (%) [2]: 55% | Population Normal (%) [2]: 90% | Population Pyknosed Nuclei (%) [2]: 17% | Population Tubulin-Different-Phenotype (%) [2]: 26% | Total Cell Count [2]: 333 | Population Apoptotic (%) [3]: 41% | Population Fragmented Nuclei (%) [3]: 7% | Population Healthy Nuclei (%) [3]: 76% | Population Hoechst High Intensity Objects (%) [3]: 7% | Population Membrane Permeable-Phenotype (%) [3]: 0% | Population Mitochondria Different-Phenotype (%) [3]: 74% | Population Mitotic Cells (%) [3]: 58% | Population Normal (%) [3]: 92% | Population Pyknosed Nuclei (%) [3]: 15% | Population Tubulin-Different-Phenotype (%) [3]: 67% | Total Cell Count [3]: 395 | Population Apoptotic (%) [4]: 66% | Population Fragmented Nuclei (%) [4]: 5% | Population Healthy Nuclei (%) [4]: 72% | Population Hoechst High Intensity Objects (%) [4]: 10% | Population Mitochondria Different-Phenotype (%) [4]: 90% | Population Mitotic Cells (%) [4]: 33% | Population Normal (%) [4]: 89% | Population Pyknosed Nuclei (%) [4]: 21% | Population Tubulin-Different-Phenotype (%) [4]: 70% | Total Cell Count [4]: 303 | Population Apoptotic (%) [5]: 32% | Population Fragmented Nuclei (%) [5]: 10% | Population Healthy Nuclei (%) [5]: 76% | Population Hoechst High Intensity Objects (%) [5]: 5% | Population Membrane Permeable-Phenotype (%) [5]: 0% | Population Mitochondria Different-Phenotype (%) [5]: 29% | Population Mitotic Cells (%) [5]: 68% | Population Normal (%) [5]: 94% | Population Pyknosed Nuclei (%) [5]: 13% | Population Tubulin-Different-Phenotype (%) [5]: 19% | Total Cell Count [5]: 609 | Population Healthy Nuclei (%) [6]: 82% | Population Hoechst High Intensity Objects (%) [6]: 6% | Population Mitochondria Different-Phenotype (%) [6]: 43% | Population Mitotic Cells (%) [6]: 67% | Population Normal (%) [6]: 93% | Population Pyknosed Nuclei (%) [6]: 6% | Population Tubulin-Different-Phenotype (%) [6]: 11% | Total Cell Count [6]: 479 | Population Apoptotic (%) [7]: 41% | Population Fragmented Nuclei (%) [7]: 8% | Population Healthy Nuclei (%) [7]: 68% | Population Hoechst High Intensity Objects (%) [7]: 4% | Population Membrane Permeable-Phenotype (%) [7]: 0% | Population Mitochondria Different-Phenotype (%) [7]: 64% | Population Mitotic Cells (%) [7]: 58% | Population Normal (%) [7]: 95% | Population Pyknosed Nuclei (%) [7]: 23% | Population Tubulin-Different-Phenotype (%) [7]: 46% | Total Cell Count [7]: 468 | Population Apoptotic (%) [8]: 49% | Population Fragmented Nuclei (%) [8]: 3% | Population Healthy Nuclei (%) [8]: 76% | Population Hoechst High Intensity Objects (%) [8]: 6% | Population Membrane Permeable-Phenotype (%) [8]: 1% | Population Mitochondria Different-Phenotype (%) [8]: 76% | Population Mitotic Cells (%) [8]: 50% | Population Normal (%) [8]: 93% | Population Pyknosed Nuclei (%) [8]: 19% | Population Tubulin-Different-Phenotype (%) [8]: 47% | Total Cell Count [8]: 378 | Population Apoptotic (%) [9]: 18% | Population Fragmented Nuclei (%) [9]: 11% | Population Healthy Nuclei (%) [9]: 80% | Population Hoechst High Intensity Objects (%) [9]: 3% | Population Membrane Permeable-Phenotype (%) [9]: 1% | Population Mitochondria Different-Phenotype (%) [9]: 16% | Population Mitotic Cells (%) [9]: 81% | Population Normal (%) [9]: 96% | Population Pyknosed Nuclei (%) [9]: 7% | Population Tubulin-Different-Phenotype (%) [9]: 10% | Total Cell Count [9]: 1012 | Population Apoptotic (%) [10]: 30% | Population Fragmented Nuclei (%) [10]: 14% | Population Healthy Nuclei (%) [10]: 79% | Population Hoechst High Intensity Objects (%) [10]: 4% | Population Membrane Permeable-Phenotype (%) [10]: 0% | Population Mitochondria Different-Phenotype (%) [10]: 21% | Population Mitotic Cells (%) [10]: 69% | Population Normal (%) [10]: 95% | Population Pyknosed Nuclei (%) [10]: 5% | Population Tubulin-Different-Phenotype (%) [10]: 12% | Total Cell Count [10]: 685 | Population Apoptotic (%) [11]: 31% | Population Fragmented Nuclei (%) [11]: 9% | Population Healthy Nuclei (%) [11]: 73% | Population Hoechst High Intensity Objects (%) [11]: 3% | Population Membrane Permeable-Phenotype (%) [11]: 0% | Population Mitochondria Different-Phenotype (%) [11]: 47% | Population Mitotic Cells (%) [11]: 68% | Population Normal (%) [11]: 96% | Population Pyknosed Nuclei (%) [11]: 16% | Population Tubulin-Different-Phenotype (%) [11]: 19% | Total Cell Count [11]: 641 | Population Apoptotic (%) [12]: 55% | Population Fragmented Nuclei (%) [12]: 8% | Population Healthy Nuclei (%) [12]: 76% | Population Hoechst High Intensity Objects (%) [12]: 5% | Population Mitochondria Different-Phenotype (%) [12]: 66% | Population Mitotic Cells (%) [12]: 44% | Population Normal (%) [12]: 94% | Population Pyknosed Nuclei (%) [12]: 15% | Population Tubulin-Different-Phenotype (%) [12]: 28% | Total Cell Count [12]: 525
